Screening results deposited in PubChem BioAssay by several laboratories.
Only a selection was taken, and hits are over-represented in it overall.
D1 mod: allosteric modulators of human D1 dopamine receptor. B-score at 10 µM. actives 5.9% (n = 58,000). P21728. HEK293 D1, CRE-luciferase, dopamine EC30 potentiation; actives deviate in either direction. AID 641;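 active = luminescence count or its row- and column-corrected plate score outside the 99.7% band of the plate's sample wells, on either side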
Target sequence (P21728 whole entry, looked up): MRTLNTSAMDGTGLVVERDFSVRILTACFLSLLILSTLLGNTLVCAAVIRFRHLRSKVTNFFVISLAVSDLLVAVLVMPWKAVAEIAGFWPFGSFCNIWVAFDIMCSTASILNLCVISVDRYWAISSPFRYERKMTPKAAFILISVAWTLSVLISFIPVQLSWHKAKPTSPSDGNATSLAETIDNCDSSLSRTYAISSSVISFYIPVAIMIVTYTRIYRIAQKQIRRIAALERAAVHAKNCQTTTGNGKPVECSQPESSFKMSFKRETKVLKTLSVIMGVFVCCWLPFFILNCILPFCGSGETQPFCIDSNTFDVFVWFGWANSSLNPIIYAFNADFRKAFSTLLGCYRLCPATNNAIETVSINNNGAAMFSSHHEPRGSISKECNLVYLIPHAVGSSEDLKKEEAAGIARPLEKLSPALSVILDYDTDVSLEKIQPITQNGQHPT
hDAT+cocaine: human DAT dopamine uptake with cocaine, either direction. Q01959. LLC-PK1 hDAT cells, [14C]-dopamine uptake with cocaine IC80; actives deviate in either direction. B-score at 10 µM. actives 1.3% (n = 110,000);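 active = Z score or B-score, a plate-position-corrected score, falls beyond the plate's 99.7% confidence bounds, in either direction; inactive = both scores lie inside the 99.7% bounds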
WNV protease inh: blocks West Nile virus NS2B-NS3 protease activity; AID 577; P06935; z-score (concentration not given with the values); actives 0.18% (n = 65,000); WNV NS2B-NS3 protease, fluorogenic substrate Ex360/Em465; stronger effect = lower value; in the data active = z-score below about -3
AP ELISA ortho: alternative pathway complement inhibition, orthogonal assay | Human serum alternative complement pathway, LPS-coated ELISA, C3 deposition; tested in compound mixtures | inhibition, % at 5 µM | actives 0.08% (n = 62,000);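 active = inhibition above 30% in each of the two pooled mixtures holding the compound, so the lower value exceeds 30%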
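Assay system: human serum alternative complement pathway, C3 deposition on LPS-coated wells; Dosing: 5 µM per compound in ten-compound mixtures; Detection: Anti-C3 ELISA, OD 450 nm; Buffer or medium: Mg2+-EGTA GVB++ buffer containing human serum at 1:15 dilution; Timing: 1 h at 37 °C; Replication: two different pools per compound.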
Numbers stand for hits; 0 = inactive; - = no result given.

SMILES | D1 mod | hDAT+cocaine | WNV protease inh | AP ELISA ortho
CCCC(=O)Nc1ccc(C(=O)Nc2nnc(COC)s2)cc1 | 0 | 0 | 0 | 0
CC(C)=CCCC1(C)C=Cc2c(c(C)cc3c2[nH]c2cc(O)ccc23)O1 (stereo unspecified) | - | 0 | - | -
Oc1ccc(Nc2nc(N3CCCC3)c3ccccc3n2)cc1 | 0 | 0 | 0 | 0
CNC(=O)c1[nH]cnc1C(=O)N[C@@H](C)C(=O)OCc1ccccc1 | - | 2.4 | - | -
C=COCCNC(=O)C1CC(=O)N(c2ccc(C)cc2)C1 (stereo unspecified) | 0 | 0 | 0 | 0
c1cn(-c2ncnc3sc4c(c23)CCCC4)cn1 | 0 | 0 | 0 | 0
CCc1ccc(/C=N/NC(=O)c2cc(C3CC3)nc3ccc(Br)cc23)s1 | - | 0 | - | -
CCOC(=O)N1CCC(NC(=O)c2ccc3c(c2)sc2nc(-c4ccccc4)cn23)CC1 | - | 0 | 0 | 0
COc1ccc(C)cc1NC(=O)C(C)N(c1ccc(C)cc1)S(C)(=O)=O (stereo unspecified) | - | 2.7 | - | -
COc1cc(C2NC(=O)NC(C)=C2C(=O)OC2CCCCC2)cc(Br)c1O (stereo unspecified) | -4 | 0 | 0 | 0
Cn1cc(-c2nc3ccccc3[nH]2)c2ccccc21 | -4.1 | 0 | 0 | 0
Cc1nc2cc(NC(=O)COc3ccc(C#N)cc3)ccc2n1-c1ccccc1 | 0 | -7.9 | 0 | 0
COc1cc(C(CCN2CCCC2)c2c(OC)cc(OC)c3c(-c4ccccc4)cc(=O)oc23)cc(OC)c1OC (stereo unspecified) | - | 0 | - | -
COc1cccc(C(=O)N(Cc2cc3cc(C)ccc3[nH]c2=O)CC2CCCO2)c1 (stereo unspecified) | 0 | 3 | 0 | 0
COc1ccccc1N1CCN(C(c2cccs2)C(C)NS(=O)(=O)c2ccccc2)CC1 (stereo unspecified) | 0 | 0 | 0 | 0
CCC(C(=O)NCc1ccco1)N(C(=O)CNS(=O)(=O)c1ccccc1)C1CCCCC1 (stereo unspecified) | - | 4.5 | - | -
COc1cc(C)nc(Oc2ccc(OCCOc3ccc(C)cc3)nn2)n1 | 0 | 0 | -8.5 | -
Cc1ccc(N2C(=O)CC(Sc3ncn[nH]3)C2=O)cc1C (stereo unspecified) | - | -3.1 | - | -
COC(=O)c1ccc(C(=O)OC)c(NC(=O)c2cc3ccccc3o2)c1 | 0 | - | 0 | -
CCCC(=O)Nc1ccc(C(=O)Nc2nnc(COCC)s2)cc1 | - | -7.8 | - | -
CCn1cc(C(=O)NCc2cccs2)c(=O)c2ccc(C)nc21 | 0 | 2.9 | 0 | 0
COc1ccc(-c2[nH]c(-c3ccccc3)nc2SCC(=O)NC2CCCC2)cc1 | - | 4.7 | - | -
O=c1c(-c2ccc(O)cc2)coc2cc(O)cc(O)c12 | - | 0 | - | -
Cc1ccc(C(=O)c2c(NC(=O)c3cccnc3)sc3c2CCCC3)cc1 | - | 0 | - | -
CCCCS(=O)(=O)/C=C\C=C/S(=O)(=O)CCCC | -2.4 | - | 0 | 0
SMILES | D1 mod | hDAT+cocaine | WNV protease inh | AP ELISA ortho
CN(C)CCNc1nc(-c2ccco2)c2c(c1C#N)CC(C)(C)OC2 | - | 0 | 0 | -
CC(C)(C)OC(=O)N[C@@H](Cc1ccccc1)c1nnc(S(=O)(=O)Cc2ccccc2)o1 | 0 | 0 | 0 | 31
CCOc1ccccc1-n1c(SCC(=O)NC(C)CC)nnc1-c1ccoc1C (stereo unspecified) | 0 | 0 | 0 | 0
O=C(Nc1ccc(Cl)cc1)N1CCC(c2nc(-c3ccc(F)cc3)no2)CC1 | 0 | 0 | 0 | 0
CCCc1[nH]nc2c1C(c1ccc(OC)c(Cn3nnc4ccccc43)c1)C(C#N)=C(N)O2 (stereo unspecified) | 0 | 3.6 | 0 | 0
CC1(C)Cc2c(oc3ncn4ncnc4c23)CO1 | - | 0 | 0 | -
CSc1cc(-c2ccc(Cl)cc2)c(C(=O)NN)s1 | - | 3.2 | - | -
CCOC(=O)N1CCC(NC(=O)c2ccc3c(c2)sc2nc(-c4cccc(OC)c4)cn23)CC1 | -2.6 | - | 0 | 0
O=C(CSc1n[nH]c(=O)n1C1CC1)Nc1cc(Cl)ccc1Oc1ccccc1 | 0 | 0 | 0 | 0
CC1(c2nnc(-c3ccncc3)o2)CC(c2ccc(F)cc2)=NO1 (stereo unspecified) | - | -2.3 | - | -
CCOC(=O)CC1C(=O)NCCN1S(=O)(=O)c1ccc(Cl)cc1Cl (stereo unspecified) | - | 0 | - | -
CCOC(=O)N1CCN(C2=CC(=O)OC23CCCCC3)CC1 | 0 | 0 | -5.2 | 0
Cc1cc(=O)n2nc(-c3ccc(C(F)(F)F)cc3)sc2n1 | - | 0 | - | -
Cc1nn(CCC#N)c(NC(=O)c2ccc(Cl)cc2Cl)c1P(=O)(Nc1ccc([N+](=O)[O-])cc1)N1CCOCC1 (stereo unspecified) | - | -6.5 | - | -
O=C(Cn1nnc(-c2ccc(CN3CCOCC3)cc2)n1)Nc1nc(-c2ccccc2)cs1 | 0 | -9.6 | 0 | 0
CC(NS(=O)(=O)c1ccccc1)C(c1cccs1)N1CCN(c2ccccc2)CC1 (stereo unspecified) | 0 | 4.8 | 0 | 0
Cn1c(=O)[nH]c(=O)c2c1nc(N1CCCCCC1)n2CCN1CCCCCC1 | 0 | 0 | 0 | 0
Nc1nnc(SCc2ccc(Cl)cc2)s1 | - | 0 | - | -
COc1cc(OC)c2ccc(=O)oc2c1C(CCN1CCCC1)c1ccc2c(c1)OCO2 (stereo unspecified) | - | 1.1 | - | -
CC(C)(C)n1ncc2c(=O)n(CC(=O)NCc3ccccc3)cnc21 | -5.4 | 0 | 0 | 0
COc1nc(N2CCCCCC2)nc(N2CCCCCC2)n1 | 0 | 0 | 0 | 0
CC(C)(NC(=O)N1CCOCC1)c1cccc(C(C)(C)NC(=O)N2CCOCC2)c1 | - | 0 | - | -
Nc1ccc(-c2nc3ccccc3[nH]2)cc1 | -3.5 | 0 | 0 | 0
Cc1cccc(CCNS(=O)(=O)c2ccc3c(c2)oc(=O)n3C)c1 | - | 0 | 0 | 0
CCn1c2ccccc2c2nnc(SCc3cc(=O)n4ccsc4n3)nc21 | 12 | - | 0 | 0
SMILES | D1 mod | hDAT+cocaine | WNV protease inh | AP ELISA ortho
C=CCO/N=C(/C)c1c(O)c(CC)c(-c2ccccc2)n(-c2ccccc2)c1=O | - | 2.9 | - | -
CC(=O)Nc1ccc(N2CCCCC2)c(C(=O)Nc2cccc(C)c2)c1 | - | 0 | - | -
C=CCc1cccc(CNc2c(C)n(C)n(-c3ccccc3)c2=O)c1O | 0 | 0 | 0 | 0
N#Cc1cc2c(nc1SCC(=O)Nc1sc3c(c1C#N)CCC3)CCC2 | - | 0 | - | -
COc1ccc2cc3cc(C(=O)NC(C)C)oc3nc2c1 | - | -8.2 | - | -
CCOc1ccc(OCC)c(NC(=O)CSc2nc3c(c(=O)n(C)c(=O)n3C)n2C(C)C)c1 | 0 | 3 | 0 | 0
Cc1nn(CC(O)COc2ccc3c(c2)CCC3)c(C)c1Br (stereo unspecified) | - | 0 | - | -
O=C(Nc1ccc(CN2CCOCC2)cc1)c1cc2ccccc2oc1=O | -5.6 | - | 0 | 0
CCN(CC)C(=O)C(=O)N/N=C/c1ccc(Br)cc1 | - | 0 | - | -
CC1CCc2nn(CC(=O)NCCC3=CCCCC3)cc2C1 (stereo unspecified) | 0 | 7.5 | 0 | 0
Cc1cc(C)c2c3c(cn2n1)c(=O)n(C)c(=O)n3C | - | 0 | - | -
COc1cccc(-n2c(SCC(=O)N3c4ccccc4CC3C)nnc2-c2ccco2)c1 (stereo unspecified) | - | 2.9 | - | -
Nc1cc(OC(=O)c2cccs2)nn1S(=O)(=O)c1ccccc1 | -5.3 | 0 | -8.1 | 0
COc1ccc(-c2cc3nc4c(c(N5CCC6(CC5)OCCO6)n3n2)CCCC4)cc1 | 3.7 | - | 0 | 0
